≈ marks a conversion by molar mass, not a printed value. One block for each molecule: values may come before it. Calls of active or inactive are those of the source. No cut-off for these calls is given here.
Legend:
[1] = target: Keap1/Nrf2 (Homo sapiens, UniProt Q14145); assay: Inhibition of Keap1 Kelch domain (unknown origin) /Nrf2 (unknown origin) interaction using fluorescein-labeled 9-mer peptide containing NRF2 Neh2 domain ETGE motif by fluorescence anisotropy assay; format: protein assay
[2] = Kinetic solubility in pH 7.4 incubated for 1 hr by HPLC method; format: physicochemical; details: buffer, read-out: Kinetic_solubility
[3] = Stability in mouse liver microsomes assessed as compound remaining level at 200 uM incubated for 20 mins by LC-MS method; format: ADME, microsome; details: read-out: Stability
[4] = target: T1, Keap1/Nrf2 (Homo sapiens) (UniProt Q16236+Q14145); assay: Inhibition of Keap1/Nrf2 interaction in human HaCaT cells assessed as increase in NQO1 gene expression at 10 uM incubated for 24 hrs by qPCR method; format: cell-based
T1 sequence (Q14145 whole entry, looked up): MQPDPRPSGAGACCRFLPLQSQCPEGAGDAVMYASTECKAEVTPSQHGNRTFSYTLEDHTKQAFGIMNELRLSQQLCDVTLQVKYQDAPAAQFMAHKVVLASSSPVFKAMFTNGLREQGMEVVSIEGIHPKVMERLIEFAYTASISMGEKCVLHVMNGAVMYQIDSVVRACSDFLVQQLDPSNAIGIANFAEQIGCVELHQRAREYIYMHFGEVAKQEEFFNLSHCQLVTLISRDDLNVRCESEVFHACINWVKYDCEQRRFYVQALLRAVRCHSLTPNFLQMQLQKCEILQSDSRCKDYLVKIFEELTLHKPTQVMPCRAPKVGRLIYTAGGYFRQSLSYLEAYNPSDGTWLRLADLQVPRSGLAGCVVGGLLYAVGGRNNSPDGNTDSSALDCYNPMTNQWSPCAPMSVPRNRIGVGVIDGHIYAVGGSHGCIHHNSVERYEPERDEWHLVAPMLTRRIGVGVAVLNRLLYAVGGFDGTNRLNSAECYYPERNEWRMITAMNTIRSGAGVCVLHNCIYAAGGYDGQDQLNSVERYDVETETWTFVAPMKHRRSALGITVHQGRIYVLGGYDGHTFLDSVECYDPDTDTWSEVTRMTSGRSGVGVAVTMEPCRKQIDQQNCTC
T1 sequence (Q16236 whole entry, looked up): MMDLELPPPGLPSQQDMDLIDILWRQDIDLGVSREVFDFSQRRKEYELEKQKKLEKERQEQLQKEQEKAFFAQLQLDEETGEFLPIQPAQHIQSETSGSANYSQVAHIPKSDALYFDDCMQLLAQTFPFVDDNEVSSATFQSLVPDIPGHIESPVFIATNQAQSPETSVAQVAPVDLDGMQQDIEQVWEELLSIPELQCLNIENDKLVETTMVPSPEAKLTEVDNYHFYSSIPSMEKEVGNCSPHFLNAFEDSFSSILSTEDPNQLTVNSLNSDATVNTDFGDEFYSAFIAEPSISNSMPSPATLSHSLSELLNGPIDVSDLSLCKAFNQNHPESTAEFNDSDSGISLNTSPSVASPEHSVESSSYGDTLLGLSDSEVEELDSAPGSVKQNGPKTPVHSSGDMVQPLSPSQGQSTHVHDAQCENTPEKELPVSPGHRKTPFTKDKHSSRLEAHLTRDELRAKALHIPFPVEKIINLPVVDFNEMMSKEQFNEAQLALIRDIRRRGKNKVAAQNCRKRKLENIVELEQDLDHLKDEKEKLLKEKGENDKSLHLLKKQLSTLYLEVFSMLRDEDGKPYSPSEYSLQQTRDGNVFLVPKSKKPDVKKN

[5] = target: T1, Keap1/Nrf2 (Homo sapiens); assay: Inhibition of Keap1/Nrf2 interaction in human HaCaT cells assessed as increase in NRF2 nuclear accumulation at 10 uM incubated for 6 hrs by immunoblot assay; format: cell-based
[6] = target: T1, Keap1/Nrf2 (Homo sapiens); assay: Inhibition of Keap1/Nrf2 interaction in human HaCaT cells assessed as increase in NQO1 protein expression at 10 uM incubated for 24 hrs by Western blot method; format: cell-based
Procedure, shortened: (§1)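 HaCaT cells in DMEM, 10% FBS, 1% antibiotics, treated at 70–80% confluence with 10 μM compound or DMSO for 6 or 24 h in complete medium. Lysates (~40 μg protein) resolved by 10% SDS-PAGE, immunoblotted for NQO1; bands quantified against GAPDH, vehicle set to one arbitrary unit.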

[7] = target: T1, Keap1/Nrf2 (Homo sapiens); assay: Inhibition of Keap1/Nrf2 interaction in human HaCaT cells assessed as increase in GCLM gene expression at 10 uM incubated for 24 hrs by qPCR method; format: cell-based
[8] = target: T1, Keap1/Nrf2 (Homo sapiens); assay: Inhibition of Keap1/Nrf2 interaction in human HaCaT cells assessed as increase in NQO1 gene expression at 10 uM incubated for 6 hrs by qPCR method; format: cell-based
[9] = target: T1, Keap1/Nrf2 (Homo sapiens); assay: Inhibition of Keap1/Nrf2 interaction in human HaCaT cells assessed as increase in HMOX1 gene expression at 10 uM incubated for 24 hrs by qPCR method; format: cell-based
[10] = test system: HaCaT; assay: Effect on SOD2 gene expression in human HaCaT cells at 10 uM incubated for 24 hrs by qPCR method; format: ADME, cell-based
[11] = target: T1, Keap1/Nrf2 (Homo sapiens); assay: Inhibition of Keap1/Nrf2 interaction in human HaCaT cells assessed as increase in GCLC gene expression at 10 uM incubated for 6 hrs by qPCR method; format: cell-based
[12] = target: T1, Keap1/Nrf2 (Homo sapiens); assay: Inhibition of Keap1/Nrf2 interaction in human HaCaT cells assessed as increase in HMOX1 gene expression at 10 uM incubated for 6 hrs by qPCR method; format: cell-based
[13] = target: T1, Keap1/Nrf2 (Homo sapiens); assay: Inhibition of Keap1/Nrf2 interaction in human HaCaT cells assessed as increase in NQO1 protein expression at 10 uM incubated for 6 hrs by Western blot method; format: cell-based; procedure, shortened: as §1
[14] = target: Kelch-like ECH-associated protein 1 (Homo sapiens, UniProt Q14145); assay: Binding affinity to Keap1 Kelch domain (unknown origin) by surface plasmon resonance assay
Kelch-like ECH-associated protein 1, sequence (Q14145 whole entry, the tested form may be a part): as the sequence (Q14145 whole entry, looked up) above

[15] = target: T1, Keap1/Nrf2 (Homo sapiens); assay: Inhibition of Keap1/Nrf2 interaction in human HaCaT cells assessed as increase in GCLM gene expression at 10 uM incubated for 6 hrs by qPCR method; format: cell-based
[16] = test system: HaCaT; assay: Effect on SOD2 gene expression in human HaCaT cells at 10 uM incubated for 6 hrs by qPCR method; format: ADME, cell-based
[17] = target: T1, Keap1/Nrf2 (Homo sapiens); assay: Inhibition of Keap1/Nrf2 interaction in human HaCaT cells assessed as increase in NRF2 nuclear accumulation at 10 uM incubated for 24 hrs by immunoblot assay; format: cell-based
[18] = target: T1, Keap1/Nrf2 (Homo sapiens); assay: Inhibition of Keap1/Nrf2 interaction in human HaCaT cells assessed as increase in GCLC gene expression at 10 uM incubated for 24 hrs by qPCR method; format: cell-based
[19] = test system: Salmonella typhimurium; assay: Cytotoxicity in Salmonella typhimurium TA100 at 1.5 to 1000 ug/well; format: organism-based; details: salmonella enterica subsp. enterica serovar typhimurium
Procedure, shortened: (§2)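 Mini-Ames plate incorporation; compounds dissolved in DMSO, tested at 1.5–1000 µg/well with and without Aroclor 1254-induced rat liver S9, alongside solvent and positive controls. Cells in top agar over minimal glucose agar; triplicate wells (vehicle sextuplicate), 37 ± 2 °C for 48–72 h. Cytotoxicity scored as fewer revertants per well and/or thinning or loss of background lawn relative to negative control.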

[20] = test system: Salmonella typhimurium; assay: Cytotoxicity in Salmonella typhimurium TA98 at 1.5 to 1000 ug/well; format: organism-based; details: salmonella enterica subsp. enterica serovar typhimurium; procedure, shortened: as §2
[21] = test system: Salmonella typhimurium; assay: Cytotoxicity in Salmonella typhimurium TA1535 at 1.5 to 1000 ug/well; format: organism-based; details: salmonella enterica subsp. enterica serovar typhimurium; procedure, shortened: as §2
[22] = Lipophilicity, log D of the compound; format: physicochemical; details: octanol/water
[23] = test system: Salmonella typhimurium; assay: Cytotoxicity in Salmonella typhimurium TA1537 at 1.5 to 1000 ug/well; format: organism-based; details: salmonella enterica subsp. enterica serovar typhimurium; procedure, shortened: as §2
[24] = test system: Escherichia coli; assay: Cytotoxicity in Escherichia coli WP2 uvrA (pKM101) at 1.5 to 1000 ug/well; format: organism-based; details: in vivo; procedure, shortened: as §2
[25] = Stability in human liver microsomes assessed as compound remaining level at 1 uM incubated for 20 mins by LC-MS method
[26] = test system: Salmonella typhimurium; assay: Mutagenicity in Salmonella typhimurium TA100 assessed as increase in number of revertant colonies at 1.5 to 1000 ug/well in presence of rat liver S9 fractions incubated for 48 to 72 hrs; format: toxicity, organism-based; details: salmonella enterica subsp. enterica serovar typhimurium
Procedure, shortened: (§3)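 Reverse mutation at histidine locus in top agar (0.6% agar, 0.5% NaCl, histidine/biotin) with Aroclor 1254-induced rat liver S9 mix; DMSO vehicle, doses 1.5–1000 µg/well. Plated in triplicate wells (vehicle sextuplicate) on minimal glucose agar, 37 ± 2 °C for 48–72 h. Revertant colonies counted manually; fold-change over DMSO, p-values by two-tailed t-test.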

[27] = Stability in mouse liver microsomes assessed as compound remaining level at 1 uM incubated for 20 mins by LC-MS method
[28] = test system: Salmonella typhimurium; assay: Mutagenicity in Salmonella typhimurium TA98 assessed as increase in number of revertant colonies at 1.5 to 1000 ug/well in presence of rat liver S9 fractions incubated for 48 to 72 hrs; format: toxicity, organism-based; details: salmonella enterica subsp. enterica serovar typhimurium; procedure, shortened: as §3

Keap1/Nrf2, sequence (Q16236 whole entry, the tested form may be a part): as the sequence (Q16236 whole entry, looked up) above
Keap1/Nrf2, sequence (Q14145 whole entry, the tested form may be a part): as the sequence (Q14145 whole entry, looked up) above

- solubility kinetic at 1 h [2]: 5.4 µM (≈ 2.69 µg/mL)
- remaining at 20 min, 200 µM [3]: 15%
Structure (SMILES): COc1ccc(S(=O)(=O)Nc2ccc(NS(=O)(=O)c3ccc(OC)cc3)c3ccccc23)cc1

- IC50 [1]: 0.101 µM
- inhibition [4]: Active
- inhibition [5]: Active
- inhibition [6]: Active
- inhibition [7]: Active
- inhibition [8]: Active
- inhibition [9]: inactive
- inhibition [11]: Active
- inhibition [12]: inactive
- inhibition [13]: Active
- Kd [14]: 0.103 µM
- inhibition [15]: Active
- inhibition [17]: Active
- inhibition [18]: Active
Structure (SMILES): COc1ccc(S(=O)(=O)N(CC(=O)O)c2ccc(N(CC(=O)O)S(=O)(=O)c3ccc(OC)cc3)c3ncccc23)cc1
- Activity [10]: Non-Toxic
- Activity [16]: Non-Toxic

- logD [22]: -1.7
Structure (SMILES): COc1ccc(S(=O)(=O)N(CC(=O)O)c2cnc(N(CC(=O)O)S(=O)(=O)c3ccc(OC)cc3)c3ccccc23)cc1
- Activity [19]: Non-Toxic
- Activity [20]: Non-Toxic
- Activity [10]: Non-Toxic
- Activity [21]: Non-Toxic
- Activity [23]: Non-Toxic
- Activity [24]: Non-Toxic
- Activity [16]: Non-Toxic

- IC50 [1]: > 25 µM
Structure (SMILES): COc1ccc(S(=O)(=O)N(CC=CCN(CC(=O)O)S(=O)(=O)c2ccc(OC)cc2)CC(=O)O)cc1 (mixture of isomers)

- IC50 [1]: > 25 µM
Structure (SMILES): COc1ccc(S(=O)(=O)N(CC(=O)O)C(=O)c2ccccc2C(=O)N(CC(=O)O)S(=O)(=O)c2ccc(OC)cc2)cc1

Further lines, the molecule ahead of its results:

Structure (SMILES): COc1ccc(S(=O)(=O)N(CC(=O)O)c2ccc(N(CC(=O)O)S(=O)(=O)c3ccc(OC)cc3)c3[nH]ccc23)cc1
- IC50 [1]: 1.3 µM

Structure (SMILES): COc1ccc(S(=O)(=O)Nc2nnc(NS(=O)(=O)c3ccc(OC)cc3)c3ccccc23)cc1
- IC50 [1]: > 25 µM

Structure (SMILES): COc1ccc(S(=O)(=O)Nc2ccc(NS(=O)(=O)c3ccc(OC)cc3)c3ncccc23)cc1
- IC50 [1]: > 25 µM

Structure (SMILES): COc1ccc(S(=O)(=O)N(CC(=O)O)c2ccc(N(CC(=O)O)S(=O)(=O)c3ccc(OC)cc3)c3ccccc23)cc1
- Stability [25]: Stable
- Activity [26]: Dose-dependent effect
- Stability [27]: Stable
- solubility kinetic at 1 h [2]: 440 µM (≈ 270 µg/mL)
- Activity [19]: Non-Toxic
- Activity [28]: Dose-dependent effect
- Activity [20]: Non-Toxic
- Activity [21]: Non-Toxic
- logD [22]: -1.9
- Activity [23]: Non-Toxic
- Activity [24]: Non-Toxic

Structure (SMILES): COc1ccc(S(=O)(=O)N(CC(=O)O)c2ccc(N(CC(=O)O)S(=O)(=O)c3ccc(OC)cc3)cc2)cc1
- IC50 [1]: 0.98 µM

Structure (SMILES): COc1ccc(S(=O)(=O)N(CC(N)=O)c2ccc(N(CC(N)=O)S(=O)(=O)c3ccc(OC)cc3)c3ccccc23)cc1
- solubility kinetic at 1 h [2]: 22 µM (≈ 13.5 µg/mL)
- remaining at 20 min, 200 µM [3]: 0%

Structure (SMILES): COc1ccc(S(=O)(=O)N(CC(=O)O)Cc2ccccc2CN(CC(=O)O)S(=O)(=O)c2ccc(OC)cc2)cc1
- IC50 [1]: > 25 µM

Structure (SMILES): COc1ccc(S(=O)(=O)N(CC(=O)O)c2ccc(N(CC(=O)O)S(=O)(=O)c3ccc(OC)cc3)nc2)cc1
- IC50 [1]: > 25 µM

Structure (SMILES): COc1ccc(S(=O)(=O)Nc2ccc(NS(=O)(=O)c3ccc(OC)cc3)c3[nH]ccc23)cc1
- IC50 [1]: > 25 µM

Source: ChEMBL document CHEMBL4145697, “Replacement of a Naphthalene Scaffold in Kelch-like ECH-Associated Protein 1 (KEAP1)/Nuclear Factor (Erythroid-derived 2)-like 2 (NRF2) Inhibitors” (J Med Chem, 2018)
